This is an account of results in the RNAGym collection of RNA variant scans (doi:10.1038/s41586-018-0170-7).

To fix the notation:
B1: tRNA (parent)
chain: GUUCCGUUGGCGUAAUGGUAACGCGUCUCCCUCCUAAGGAGAAGACUGCGGGUUCGAGUCCCGUACGGAACG

In this data set the parent is B1. The experiment in a line: yeast fitness, log relative to wild type (ln ratio); higher = fitter; tRNA-Arg(CCU), competitive growth, 37 C, 1 M NaCl. The procedure, abridged:
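Variants were counted by 125 bp paired-end Illumina sequencing after pools of a combinatorial tRNA-Arg(CCU) library, held on a HIS3 centromeric plasmid in BY4742 lacking the chromosomal gene, grew ~6.5 generations (~26.5 h) in SC-HIS 1M NaCl at 37 °C. Each genotype's fitness is the natural log of its generations relative to the wild type's. Generations were OD-scaled log2 output/input frequencies, inverse-variance weighted over replicates.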
Turning to AUUCCGUUGGCGUAAUGGUAACGCGUCUCCCUCCUAAGGAGACGACUGCGGGUUCGAGUCCCGUAAGGGGUG, the “yeast fitness (ln)” value was -0.249.
Then AUUCCGUUGGCGUAAUGGUAACGCGUCUCCCUCCUAAGGAGACGAUUGCGGGUUCGAGUCCCGUAUGGAAUG, with -0.247.
The value for AUUCCGUUGGCGUAAUGGUAACGCGUCUCCCUCCUAAGGAGACGAUUGCGGGUUCGAGUCCCGUAUGGGAUG was -0.295; that for AUUCCGUUGGCGUAAUGGUAACGCGUCUCCCUCCUAAGGAGACGAUUGCGGGUUCGAGUCCCGUACGGAAUG was -0.00436; that for AUUCCGUUGGCGUAAUGGUAACGCGUCUCCCUCCUAAGGAGACGACUGCGGGUUCGAGUCCCGUAUGGGGCG was -0.243.
On to AUUCCGUUGGCGUAAUGGUAACGCGUCUCCCUCCUAAGGAGACGACUGCGGGUUCGAGUCCCGUAUGGGUCG, for which the “yeast fitness (ln)” value was -0.373.
Then AUUCCGUUGGCGUAAUGGUAACGCGUCUCCCUCCUAAGGAGAAGACUGCGGGUUCGAGUCCCGUACGGGUCG, with -0.0407.
Then AUUCCGUUGGCGUAAUGGUAACGCGUCUCCCUCCUAAGGAGAAGACUGCGGGUUCGAGUCCCGUACGGGGCG, with -0.137; and AUUCCGUUGGCGUAAUGGUAACGCGUUUCCCUCCUAAGGAGACGAUUGCGGGUUCGAGUCCCGUAAGGAGUG, with -0.211.
Take AUUCCGUUGGCGUAAUGGUAACGCGUCUCCCUCCUAAGGAGACGAUUGCGGGUUCGAGUCCCGUAUGGAGUG: the “yeast fitness (ln)” value was -0.192.
Take AUUCCGUUGGCGUAAUGGUAACGCGUCUCCCUCCUAAGGAGACGACUGCGGGUUCGAGUCCCGUAAGGAAUG: the “yeast fitness (ln)” value is -0.275.
The value for AUUCCGUUGGCGUAAUGGUAACGCGUCUCCCUCCUAAGGAGACGACUGCGGGUUCGAGUCCCGUAUGGAUCG was -0.21; that for AUUCCGUUGGCGUAAUGGUAACGCGUCUCCCUCCUAAGGAGACGACUGCGGGUUCGAGUCCCGUAUGGAGCG was -0.236; that for AUUCCGUUGGCGUAAUGGUAACGCGUCUCCCUCCUAAGGAGACGACUGCGGGUUCGAGUCCCGUAUGGAUUG was -0.25.
The value for AUUCCGUUGGCGUAAUGGUAACGCGUUUCCCUCCUAAGGAGACGACUGCGGGUUCGAGUCCCGUACGGAGUG was -0.426; that for AUUCCGUUGGCGUAAUGGUAACGCGUCUCCCUCCUAAGGAGAAGACUGCGGGUUCGAGUCCCGUACGGGUUG was -0.44; that for AUUCCGUUGGCGUAAUGGUAACGCGUCUCCCUCCUAAGGAGACGACUGCGGGUUCGAGUCCCGUAUGGGUUG was -0.338.
The value for AUUCCGUUGGCGUAAUGGUAACGCGUUUCCCUCCUAAGGAGACGACUGCGGGUUCGAGUCCCGUACGGGAUG was -0.318; that for AUUCCGUUGGCGUAAUGGUAACGCGUUUCCCUCCUAAGGAGACGAUUGCGGGUUCGAGUCCCGUACGGGUUG was -0.366; that for AUUCCGUUGGCGUAAUGGUAACGCGUUUCCCUCCUAAGGAGACGAUUGCGGGUUCGAGUCCCGUAAGGAUUG was -0.359.
For AUUCCGUUGGCGUAAUGGUAACGCGUCUCCCUCCUAAGGAGACGACUGCGGGUUCGAGUCCCGUAUGGGGUG, the “yeast fitness (ln)” value is -0.293.
As for AUUCCGUUGGCGUAAUGGUAACGCGUUUCCCUCCUAAGGAGACGAUUGCGGGUUCGAGUCCCGUACGGAACG, the “yeast fitness (ln)” value is -0.131.
Then AUUCCGUUGGCGUAAUGGUAACGCGUUUCCCUCCUAAGGAGACGAUUGCGGGUUCGAGUCCCGUACGGGACG, with -0.116; and AUUCCGUUGGCGUAAUGGUAACGCGUCUCCCUCCUAAGGAGACGAUUGCGGGUUCGAGUCCCGUAUGGAUUG, with -0.323; and AUUCCGUUGGCGUAAUGGUAACGCGUUUCCCUCCUAAGGAGACGACUGCGGGUUCGAGUCCCGUACGGAGCG, with -0.173.
The value for AUUCCGUUGGCGUAAUGGUAACGCGUUUCCCUCCUAAGGAGACGACUGCGGGUUCGAGUCCCGUACGGAUCG was -0.329.
Then AUUCCGUUGGCGUAAUGGUAACGCGUUUCCCUCCUAAGGAGACGAUUGCGGGUUCGAGUCCCGUACGGGGCG, with -0.183; and AUUCCGUUGGCGUAAUGGUAACGCGUUUCCCUCCUAAGGAGACGAUUGCGGGUUCGAGUCCCGUACGGGUCG, with -0.324; and AUUCCGUUGGCGUAAUGGUAACGCGUUUCCCUCCUAAGGAGACGAUUGCGGGUUCGAGUCCCGUAAGGAAUG, with -0.231.
For the variant AUUCCGUUGGCGUAAUGGUAACGCGUUUCCCUCCUAAGGAGACGAUUGCGGGUUCGAGUCCCGUAUGGGUUG, the “yeast fitness (ln)” value was -0.448.
The value for AUUCCGUUGGCGUAAUGGUAACGCGUCUCCCUCCUAAGGAGACGACUGCGGGUUCGAGUCCCGUAAGGGUUG was -0.257; that for AUUCCGUUGGCGUAAUGGUAACGCGUUUCCCUCCUAAGGAGACGAUUGCGGGUUCGAGUCCCGUAAGGGUUG was -0.415; that for AUUCCGUUGGCGUAAUGGUAACGCGUUUCCCUCCUAAGGAGACGAUUGCGGGUUCGAGUCCCGUACGGAGCG was -0.147.
The value for AUUCCGUUGGCGUAAUGGUAACGCGUUUCCCUCCUAAGGAGACGAUUGCGGGUUCGAGUCCCGUACGGAUCG was -0.203; that for AUUCCGUUGGCGUAAUGGUAACGCGUUUCCCUCCUAAGGAGACGAUUGCGGGUUCGAGUCCCGUAUGGAACG was -0.199; that for AUUCCGUUGGCGUAAUGGUAACGCGUUUCCCUCCUAAGGAGACGAUUGCGGGUUCGAGUCCCGUAAGGAACG was -0.103.
The value for AUUCCGUUGGCGUAAUGGUAACGCGUUUCCCUCCUAAGGAGACGAUUGCGGGUUCGAGUCCCGUAUGGGGUG was -0.347.
